Reference: the RNAGym collection of RNA variant scans (doi:10.1126/science.aae0568)
Fewer inactive variants are shown than the library holds.

B1: tRNA (parent)
chain: GUUCCGUUGGCGUAAUGGUAACGCGUCUCCCUCCUAAGGAGAAGACUGCGGGUUCGAGUCCCGUACGGAACG

Variants of: B1
Test: yeast fitness relative to wild type (ratio to wild type); higher = fitter; tRNA-Arg(CCU), competitive growth, 37 C, YPD
In short: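 For this measurement, the tRNA-Arg(CCU) gene was varied by chemical synthesis at a 3% per-site mutation rate across 69 sites, and each variant was placed at the native genomic locus in Saccharomyces cerevisiae. The pooled strains went through a 24-hour competition in YPD at 37°C in six parallel replicates, with amplicons from start and end populations read by 100-nucleotide paired-end sequencing. Darwinian fitness relative to wild type followed from the change in each genotype's frequency. Genotypes needed ≥ 100 starting reads, and estimates < 0.5 were set to 0.5.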

Compared with GUUCCGUUGGCGUAAUGGUAACGCGUCUCCCUCCUGACGAGAAGACUGCGGGUUCGAGUCCCAUACGGAACG [A36G G38C G63A], GUUCCGUUGGCGUAAUGGUAACGCGUCUCCCUCCUCAGGAGAAGACUGCGGGUUCGAGUCCCGUAUGGAACG [A36C C66U] is higher in yeast fitness: ≤ 0.5 for the first, 0.575 for the second.

Compared with GUUCCGUUGGCGUAAUGGUAACGCGUCUCGCUCCCAAGGAGAAGACUGCGGGUUCGAGUCCUGUACGGAACG [C30G U35C C62U], GUUCCGUUGGCGUAAUGGUAGCGCGUCUCCCUCCUAAGGAGGAGACUGCGGGUUCGAGUCCCGUACGGAACG [A21G A42G] is higher in yeast fitness: 0.551 for the first, 0.714 for the second.

First: GUUCCGUUGGCGUAAUGGUAACGCGUCUCCCUCCUAAGGAGAGGACUGCGGGUUUGAGUCCCGUAGGGAACG [A43G C55U C66G]
Second: GUUCCGUUGGCGUAAUGGUAACCCGCCUCCCUCCUAAGGAGAAGACUGCGGGUUCGAGUCCCGUACGGAACG [G23C U26C]
The yeast fitness of the first is higher: 0.626 for the first, 0.624 for the second.

GUUCCGUUGGCAUAAUGGUAACGCGUCUCCCUCCCAAGGAGAAGACUCCGGGUUCGAGUCCCGUACGGAACG [G12A U35C G48C] and GUUCCGUUGGCGUAAUGGUAACGCGUCCCCCUCCUAAGGAGAAGACUACGGGUUCGAGUACUGUACGGAACG [U28C G48A C60A C62U] cannot be ordered by yeast fitness: ≤ 0.5 for the first, ≤ 0.5 for the second.

Going from GUUCCGUUGGCGUAAUGGUAAUGCGUCUCCCUCCUAAGGAGAAGACUGCGGGUCCGAGUCCCGUACGGAACG [C22U U54C] to GUUCUGUUGGCGUAAUGGUCUCGCGUCUCCCUCCUAAGGAGAAGACUGCGGGCUCGAGUCCCGAACGGAACG [C5U A20C A21U U53C U64A], the yeast fitness falls from 0.724 to ≤ 0.5.

Compared with GUUCCGUUGGCGUAUUGGUAACGCGUCUCCCUCCUAAGGAGAAGACUGCGGGUACGAGUCCCGUACGGAACG [A15U U54A], GUCCCGUUGGCGUAAUGGUAACGCGUCUCCCUCCUAGGGAGCAGACUGCGGGUUCGAGUCCCGUCCGGCACG [U3C A37G A42C A65C A69C] is lower in yeast fitness: 0.53 for the first, ≤ 0.5 for the second.

First: GUUCCGUUGGCGUAAAGGUAGCGCGUGUCCCUCCUAAGGAGAAGAUUGCGGGUUCGAGUCCCGUACGGAACG [U16A A21G C27G C46U]
Second: GUUCCGUUGGUGUAAUGGUAACGCAUCUCCCUCCUAAGGAGAAGACUGCGGGUUCGAGUCCUGUACGGACCG [C11U G25A C62U A70C]
The yeast fitness of the first is lower: 0.566 for the first, 0.67 for the second.

Compared with GUUCCGUUGGCGUCAUGGUAACGCGUCUCCCUCCUAAGGAGCAGACUGAGGGUUCGAGUCCCGUACGGAUCG [A14C A42C C49A A70U], GUUCCGUUGGCGUAAUGGUAACGCGCGUCCCUCCUAAGGCGAAGACUGCGGGUUCGAGUCCCGUACGGAACG [U26C C27G A40C] is lower in yeast fitness: 0.588 for the first, ≤ 0.5 for the second.

Compared with GUUCCGUUGGCGUAACGGUAACGCGACUCCCUCCUAAGGAGAAGACUGCGGGUUCGAGUCCCGUACGGAACG [U16C U26A], GUUCCGUUGGCGUAAUAGUAACGCGUCUCCCUCCUAAGGAGAAGACUGCGGGUACGAGUCCCGUACGGAGCG [G17A U54A A70G] is lower in yeast fitness: 0.973 for the first, ≤ 0.5 for the second.

GUUCCGUAGGCGUACUGGUCACGCGUCCCCCUCCUAAGGAGAAGACUGCGGGUUCGAGUCCCGUACGGAACG [U8A A15C A20C U28C] and GUUCCGUUGGCGUAAUGGUAACGCGUUACCCACUUCAGGAGAAGACUGCGGGUUAGAGUCCCGUCCGGACCG [C27U U28A U32A C34U A36C C55A A65C A70C] cannot be ordered by yeast fitness: ≤ 0.5 for the first, ≤ 0.5 for the second.

GUUCAGUUGGCGUAAUGGUAACGCGUCUCCCUCCCAAGGAGAAAACUCCGGGUUAGAGUCCCGUACGGAACG [C5A U35C G44A G48C C55A] and GUUCCGUUGGCGUAAUGGUCACGCGUCUCCCUCUUAAGGAGAAGACUGCGGAUUCGAGUCCCGUACGAAACG [A20C C34U G52A G68A] cannot be ordered by yeast fitness: ≤ 0.5 for the first, ≤ 0.5 for the second.

First: GUUCCGGUGGCGUAAUGGUAACGCGUCUCCCUCCUAAGGAGAAGACUGCGGGUUCGUGUCCCGUACGGAACG [U7G A57U]
Second: GUUCCGUUGGCGUAAUGGUAACGCCUCUCCCUCCUAAGGACAAGACUGCGGGUUCGAGUCCCGUACGGAACG [G25C G41C]
The yeast fitness of the first is lower: 0.599 for the first, 0.625 for the second.

First: GUUCCGUUGCCGUACUGGUAACGUGUCUCCCUCCUAAGGAGAAGACUGCGGGUCCGAGUACAGUACGGAACG [G10C A15C C24U U54C C60A C62A]
Second: GUUCCGUUGGAGUAUCGGUAUCGCGUCUCCCUCCUCUGGAGAAGACUGCGGGUUCGAGUCCCGUACGGAACG [C11A A15U U16C A21U A36C A37U]
The yeast fitness of the first is higher: 0.585 for the first, ≤ 0.5 for the second.

GUUCCGUUGGCGUAAUGGUAACGCGUCUCCCUCCGAACGAGAAGACUGCGGGUUCGAGUCCCAUACGGAACG [U35G G38C G63A] and GUUCCGUUGGCGUAGUGGUAACGCGUCUCCCUUCUAAGGAGAAGUCUGCGGGUUCGAGUCCAGUACGGAACG [A15G C33U A45U C62A] cannot be ordered by yeast fitness: ≤ 0.5 for the first, ≤ 0.5 for the second.

GUUCCGUUGGCGUAAUGGCAACGCGUCUCCCCGUUAAGGAGAAGACUGCGGGUACGAGUCCCGUAUGGAACG [U19C U32C C33G C34U U54A C66U] and GUUCCGUUGGCGUAAUGGUUACGCGUCUCCCUCCUAAAGAGAAGACUGCGGGUUCGUGUCCCGUACGGAACG [A20U G38A A57U] cannot be ordered by yeast fitness: ≤ 0.5 for the first, ≤ 0.5 for the second.

Going from GUUCCGUUGGCGUAAUCGUAACGCAUCUCCCACCUAAGGAGAGGACUGCGGGUUCGUGUCCCGUACGGAACG [G17C G25A U32A A43G A57U] to GUUACGUUGGCGUAAUGGUAACGCGUCUCGCUCCUAAGGACAAGACUGCGGGUUCGAGUCCCGUACGAAACG [C4A C30G G41C G68A], the yeast fitness falls from 0.546 to ≤ 0.5.

GUUCAGUUGGCGUAAUGGUAACGCGUCUCCCUUCUAAGGAGAUGACUGGCGGUUCGAGUCUCGUAUGGAACG [C5A C33U A43U C49G G50C C61U C66U] and GUUCCGUUGGCGUAAUGGUAACGCGUCUCCCUCCUUAGGAGACCACUCCGGGUUCGAGUCCCGUACGGAACG [A36U A43C G44C G48C] cannot be ordered by yeast fitness: ≤ 0.5 for the first, ≤ 0.5 for the second.

Going from GUUCCGUUGGCGUAAUGGUAACGCGUCUUCCUCCUUAGGAGAAGACUGCGGGUUCGGAUCCCGUACGGAACG [C29U A36U A57G G58A] to GUACCGUUGGCGUAAUGGUAACGCGUCUCCCUCCUAAGGAGAAGACUGCGGGUUCGAGUCCCGUACGAAACG [U3A G68A], the yeast fitness rises from ≤ 0.5 to 0.854.

Variant GUUCCGUUGGCGUAAUGGUAACGUGUCUCCCUCCUUAGGAGAAGACUGGGGGUUCGAGUCCCGUACGGAACG [C24U A36U C49G] has a yeast fitness of 0.544.
